Laboratory results from ChEMBL document CHEMBL1135657, “Novel dual inhibitors of AChE and MAO derived from hydroxy aminoindan and phenethylamine as potential treatment for Alzheimer's disease” (J Med Chem, 2002).

Experiments:
[1] = biological target: T1, Amine oxidase [flavin-containing] B (Rattus norvegicus, UniProt P19643); experiment: In vitro inhibitory concentration against Monoamine oxidase B of rat brain homogenates; type: tissue-based
T1 sequence (P19643 whole entry): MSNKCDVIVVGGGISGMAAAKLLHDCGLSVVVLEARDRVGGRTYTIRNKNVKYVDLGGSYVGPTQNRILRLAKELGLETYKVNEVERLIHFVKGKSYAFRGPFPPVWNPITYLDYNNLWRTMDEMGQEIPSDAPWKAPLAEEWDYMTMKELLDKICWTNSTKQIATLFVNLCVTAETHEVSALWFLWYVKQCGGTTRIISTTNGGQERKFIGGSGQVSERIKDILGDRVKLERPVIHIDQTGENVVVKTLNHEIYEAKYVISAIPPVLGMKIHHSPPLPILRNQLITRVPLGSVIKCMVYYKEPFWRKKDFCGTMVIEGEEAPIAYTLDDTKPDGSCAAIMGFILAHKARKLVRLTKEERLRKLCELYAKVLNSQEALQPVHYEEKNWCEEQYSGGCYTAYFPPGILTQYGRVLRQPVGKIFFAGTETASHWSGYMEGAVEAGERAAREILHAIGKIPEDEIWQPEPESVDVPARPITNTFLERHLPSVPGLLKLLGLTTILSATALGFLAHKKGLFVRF

[2] = biological target: T2, Acetylcholinesterase (Homo sapiens, UniProt P22303); experiment: In vitro inhibitory concentration against purified Acetylcholinesterase of human erythrocytes; value ranges from 2.2-10.1
T2 sequence (P22303 whole entry): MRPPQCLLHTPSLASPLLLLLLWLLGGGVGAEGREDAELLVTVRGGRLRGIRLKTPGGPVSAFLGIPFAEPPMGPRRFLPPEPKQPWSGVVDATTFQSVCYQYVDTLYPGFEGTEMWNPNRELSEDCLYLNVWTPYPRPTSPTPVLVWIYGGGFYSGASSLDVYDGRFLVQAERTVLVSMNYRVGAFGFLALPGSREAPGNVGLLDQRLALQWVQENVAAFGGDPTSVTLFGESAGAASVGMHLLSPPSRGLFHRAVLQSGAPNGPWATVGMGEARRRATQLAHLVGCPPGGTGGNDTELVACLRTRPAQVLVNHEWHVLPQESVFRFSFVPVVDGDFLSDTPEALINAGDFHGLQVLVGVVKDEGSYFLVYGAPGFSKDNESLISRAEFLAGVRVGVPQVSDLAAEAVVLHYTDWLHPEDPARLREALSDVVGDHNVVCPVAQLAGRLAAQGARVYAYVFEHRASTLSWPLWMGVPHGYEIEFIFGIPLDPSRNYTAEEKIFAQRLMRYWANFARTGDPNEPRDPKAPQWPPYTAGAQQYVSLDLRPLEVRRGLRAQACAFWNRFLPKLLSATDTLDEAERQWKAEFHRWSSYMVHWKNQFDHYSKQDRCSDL

[3] = biological target: T3, Butyrylcholinesterase (Equus caballus, UniProt Q9N1N9); experiment: In vitro inhibitory concentration against Butyrylcholinesterase of horse serum; value ranges from 0.71-0.86
T3 sequence (Q9N1N9 whole entry): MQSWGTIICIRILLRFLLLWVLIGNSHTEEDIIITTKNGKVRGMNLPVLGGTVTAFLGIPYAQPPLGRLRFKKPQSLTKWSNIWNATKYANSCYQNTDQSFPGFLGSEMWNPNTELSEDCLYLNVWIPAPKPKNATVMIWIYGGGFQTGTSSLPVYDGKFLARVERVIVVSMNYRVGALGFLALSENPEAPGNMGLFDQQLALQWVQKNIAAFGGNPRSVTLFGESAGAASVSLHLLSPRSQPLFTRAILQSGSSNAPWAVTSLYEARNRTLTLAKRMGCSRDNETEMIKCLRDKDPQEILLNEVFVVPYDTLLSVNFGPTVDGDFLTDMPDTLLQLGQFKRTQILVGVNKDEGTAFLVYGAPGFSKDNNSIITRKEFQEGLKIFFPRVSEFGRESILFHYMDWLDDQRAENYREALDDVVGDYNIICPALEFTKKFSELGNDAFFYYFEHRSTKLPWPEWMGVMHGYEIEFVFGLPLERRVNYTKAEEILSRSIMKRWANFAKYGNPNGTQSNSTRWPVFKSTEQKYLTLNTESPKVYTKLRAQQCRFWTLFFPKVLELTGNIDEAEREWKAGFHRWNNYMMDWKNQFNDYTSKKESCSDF
Method in brief: (§1)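 Ellman assay followed, with 200 µM butyrylthiocholine as substrate. Runs were in triplicate with four-point dose-response curves. IC50 and fiducial limits came from log concentration versus % inhibition.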

[4] = biological target: T4, Amine oxidase [flavin-containing] A (Rattus norvegicus, UniProt P21396); experiment: In vitro inhibitory concentration against Monoamine oxidase A of rat brain homogenates; value ranges from 1.8-2.4; type: tissue-based
T4 sequence (P21396 whole entry): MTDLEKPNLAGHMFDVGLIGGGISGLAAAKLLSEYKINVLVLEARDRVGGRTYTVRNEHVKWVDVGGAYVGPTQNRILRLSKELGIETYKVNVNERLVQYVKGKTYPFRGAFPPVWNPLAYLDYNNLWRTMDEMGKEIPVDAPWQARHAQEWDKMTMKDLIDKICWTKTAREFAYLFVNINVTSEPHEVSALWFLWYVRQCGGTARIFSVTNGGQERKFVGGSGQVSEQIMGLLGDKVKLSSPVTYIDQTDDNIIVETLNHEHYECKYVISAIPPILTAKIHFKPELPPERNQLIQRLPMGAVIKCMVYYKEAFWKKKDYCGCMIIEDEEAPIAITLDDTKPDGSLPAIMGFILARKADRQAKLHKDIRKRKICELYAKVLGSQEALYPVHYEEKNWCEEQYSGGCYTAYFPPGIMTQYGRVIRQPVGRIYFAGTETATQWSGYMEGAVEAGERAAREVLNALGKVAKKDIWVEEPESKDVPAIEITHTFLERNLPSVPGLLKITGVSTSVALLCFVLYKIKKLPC

[5] = biological target: T4, Amine oxidase [flavin-containing] A; experiment: In vitro inhibitory concentration against Monoamine oxidase A of rat brain homogenates; value ranges from 0.005-0.012; type: tissue-based
[6] = biological target: T4, Amine oxidase [flavin-containing] A; experiment: In vitro inhibitory concentration against Monoamine oxidase A of rat brain homogenates; value ranges from 0.5-1.6; type: tissue-based
[7] = biological target: T1, Amine oxidase [flavin-containing] B; experiment: In vitro inhibitory concentration against Monoamine oxidase B of rat brain homogenates; value ranges from 0.7-1.3; type: tissue-based
[8] = biological target: T3, Butyrylcholinesterase; experiment: In vitro inhibitory concentration against Butyrylcholinesterase of horse serum; value ranges from […]; method in brief: as §1
[9] = biological target: T4, Amine oxidase [flavin-containing] A; experiment: In vitro inhibitory concentration against Monoamine oxidase A of rat brain homogenates; type: tissue-based
[10] = biological target: T2, Acetylcholinesterase; experiment: In vitro inhibitory concentration against purified Acetylcholinesterase of human erythrocytes; value ranges from 3.87-11.9
[11] = biological target: T2, Acetylcholinesterase; experiment: In vitro inhibitory concentration against purified Acetylcholinesterase of human erythrocytes; value ranges from 7.3-50.4
[12] = biological target: T1, Amine oxidase [flavin-containing] B; experiment: In vitro inhibitory concentration against Monoamine oxidase B of rat brain homogenates; value ranges from 0.4-1.3; type: tissue-based
[13] = biological target: T4, Amine oxidase [flavin-containing] A; experiment: In vitro inhibitory concentration against Monoamine oxidase A of rat brain homogenates; value ranges from 0.5-1.4; type: tissue-based
[14] = biological target: T2, Acetylcholinesterase; experiment: In vitro inhibitory concentration against purified Acetylcholinesterase of human erythrocytes; value ranges from 0.16-0.18
[15] = biological target: T4, Amine oxidase [flavin-containing] A; experiment: In vitro inhibitory concentration against Monoamine oxidase A of rat brain homogenates; value ranges from 230-820; type: tissue-based
[16] = biological target: T3, Butyrylcholinesterase; experiment: In vitro inhibitory concentration against Butyrylcholinesterase of horse serum; value ranges from 0.23-0.26; method in brief: as §1
[17] = biological target: T4, Amine oxidase [flavin-containing] A; experiment: In vitro inhibitory concentration against Monoamine oxidase A of rat brain homogenates; value ranges from 1.7-3.9; type: tissue-based
[18] = biological target: T1, Amine oxidase [flavin-containing] B; set-up: species or system Brain
[19] = biological target: T3, Butyrylcholinesterase; experiment: In vitro inhibitory concentration against Butyrylcholinesterase of horse serum; value ranges from 0.22-1.54; method in brief: as §1
[20] = biological target: T4, Amine oxidase [flavin-containing] A; experiment: In vitro inhibitory concentration against Monoamine oxidase A of rat brain homogenates; value ranges from 4.3-7.3; type: tissue-based
[21] = biological target: T2, Acetylcholinesterase; experiment: In vitro inhibitory concentration against purified Acetylcholinesterase of human erythrocytes; value ranges from […]-[…]
[22] = biological target: T3, Butyrylcholinesterase; experiment: In vitro inhibitory concentration against Butyrylcholinesterase of horse serum; value ranges from 1.63-2.45; method in brief: as §1
[23] = biological target: T2, Acetylcholinesterase; experiment: In vitro inhibitory concentration against purified Acetylcholinesterase of human erythrocytes; value ranges from 2.0-15.2
[24] = biological target: T3, Butyrylcholinesterase; experiment: In vitro inhibitory concentration against Butyrylcholinesterase of horse serum; value ranges from 4.8-73.9; method in brief: as §1
[25] = biological target: T2, Acetylcholinesterase; experiment: In vitro inhibitory concentration against purified Acetylcholinesterase of human erythrocytes; value ranges from 2.2-6.4
[26] = biological target: T2, Acetylcholinesterase; experiment: In vitro inhibitory concentration against purified Acetylcholinesterase of human erythrocytes; value ranges from 4.6-25.8
[27] = biological target: T4, Amine oxidase [flavin-containing] A; experiment: In vitro inhibitory concentration against Monoamine oxidase A of rat brain homogenates; value ranges from 0.47; type: tissue-based
[28] = biological target: T4, Amine oxidase [flavin-containing] A; experiment: In vitro inhibitory concentration against Monoamine oxidase A of rat brain homogenates; value ranges from 0.28-0.34; type: tissue-based
[29] = biological target: T2, Acetylcholinesterase; experiment: In vitro inhibitory concentration against purified Acetylcholinesterase of human erythrocytes; value ranges from 1.66-3.14
[30] = biological target: T2, Acetylcholinesterase; experiment: In vitro inhibitory concentration against purified Acetylcholinesterase of human erythrocytes; value ranges from 33.2-96.7
[31] = biological target: T2, Acetylcholinesterase; experiment: In vitro inhibitory concentration against purified Acetylcholinesterase of human erythrocytes; value ranges from 13.6-198
[32] = biological target: T3, Butyrylcholinesterase; experiment: In vitro inhibitory concentration against Butyrylcholinesterase of horse serum; value ranges from 2.77-15.4; method in brief: as §1
[33] = biological target: T2, Acetylcholinesterase
[34] = biological target: T4, Amine oxidase [flavin-containing] A; experiment: In vitro inhibitory concentration against Monoamine oxidase A of rat brain homogenates; value ranges from 75-240; type: tissue-based
[35] = biological target: T1, Amine oxidase [flavin-containing] B; experiment: In vitro inhibitory concentration against Monoamine oxidase B of rat brain homogenates; value ranges from 77-123
[36] = biological target: T2, Acetylcholinesterase; experiment: In vitro inhibitory concentration against purified Acetylcholinesterase of human erythrocytes
[37] = biological target: T2, Acetylcholinesterase; experiment: In vitro inhibitory concentration against purified Acetylcholinesterase of human erythrocytes; value ranges from 8.6-49.9
[38] = biological target: T4, Amine oxidase [flavin-containing] A; experiment: In vitro inhibitory concentration against Monoamine oxidase A of rat brain homogenates; value ranges from 560-1000; type: tissue-based
[39] = biological target: T1, Amine oxidase [flavin-containing] B; experiment: In vitro inhibitory concentration against Monoamine oxidase B of rat brain homogenates; value ranges from 200-1400; type: tissue-based
[40] = biological target: T3, Butyrylcholinesterase
[41] = biological target: T4, Amine oxidase [flavin-containing] A; experiment: In vitro inhibitory concentration against Monoamine oxidase A of rat brain homogenates; value ranges from 170-340; type: tissue-based
[42] = biological target: T3, Butyrylcholinesterase; experiment: In vitro inhibitory concentration against Butyrylcholinesterase of horse serum; value ranges from 6.3-52.4; method in brief: as §1
[43] = biological target: T2, Acetylcholinesterase; experiment: In vitro inhibitory concentration against purified Acetylcholinesterase of human erythrocytes; value ranges from 6.4-45.9
[44] = biological target: T1, Amine oxidase [flavin-containing] B; experiment: In vitro inhibitory concentration against Monoamine oxidase B of rat brain homogenates; value ranges from 360-470; type: tissue-based
[45] = biological target: T2, Acetylcholinesterase; experiment: In vitro inhibitory concentration against purified Acetylcholinesterase of human erythrocytes; value ranges from 7.81-39.2
[46] = biological target: T3, Butyrylcholinesterase; experiment: In vitro inhibitory concentration against Butyrylcholinesterase of horse serum; value ranges from 5.02-12.2; method in brief: as §1

SMILES: C#CCNC1CCc2ccc(OC(=O)N(C)C)cc2C1 (stereo not given)
- IC50 [1]: 1000 µM
- IC50 [2]: 4.1 µM
- IC50 [3]: 0.77 µM
- IC50 [4]: 2 µM

SMILES: C#CCN(C)C1CCc2c(O)cccc21 (stereo not given)
- IC50 [5]: 0.008 µM

SMILES: C#CCNC1CCc2c(O)cccc21 (stereo not given)
- IC50 [6]: 0.9 µM
- IC50 [7]: 0.9 µM

SMILES: CCN(C)C(=O)Oc1ccc2c(c1)C(N)CCC2 (stereo not given)
- IC50 [8]: 5.41 µM
- IC50 [9]: 1000 µM
- IC50 [10]: 6.22 µM

SMILES: C#CCN(C)CCc1cccc(OC(=O)N(C)CC)c1
- IC50 [11]: 16.6 µM
- IC50 [12]: 0.8 µM
- IC50 [13]: 0.8 µM

SMILES: C#CC(C)NCCc1cccc(OC(=O)N(C)C)c1 (stereo not given)
- IC50 [14]: 0.17 µM
- IC50 [1]: > 1000 µM
- IC50 [15]: 440 µM
- IC50 [16]: 0.24 µM

SMILES: C#CCNCCc1cccc(OC(=O)N(C)CC)c1
- IC50 [17]: 2.6 µM
- IC50 [18]: 7.8 µM
- IC50 [19]: 0.54 µM

SMILES: CCN(C)C(=O)Oc1ccc2c(c1)[C@H](N)CC2
- IC50 [1]: > 1000 µM
- IC50 [20]: 5.6 µM
- IC50 [21]: 6.14 µM
- IC50 [22]: 1.96 µM

SMILES: C#CCN[C@H]1CCc2ccc(OC(=O)N(C)CCC)cc21
- IC50 [1]: > 1000 µM
- IC50 [9]: > 1000 µM
- IC50 [23]: 8.5 µM
- IC50 [24]: 12.4 µM

SMILES: C#CCN(C)[C@@H](C)Cc1cccc(OC(=O)N(C)CCCCCC)c1
- IC50 [25]: 3.4 µM

SMILES: C#CCN[C@H]1CCc2ccc(OC(=O)N(C)CCCC)cc21
- IC50 [26]: 9.3 µM

SMILES: C#CCNC1CCc2ccc(O)cc21 (stereo not given)
- IC50 [27]: 0.67 µM

SMILES: C#CCN[C@@H]1CCc2ccc(O)cc21
- IC50 [28]: 0.3 µM

SMILES: CN(C)C(=O)Oc1ccc2c(c1)C(N(C)C)CC2 (stereo not given)
- IC50 [29]: 2.15 µM

SMILES: C#CCNC1CCc2cccc(OC(=O)N(C)CCC)c21 (stereo not given)
- IC50 [30]: 45.8 µM

SMILES: C#CCNC1CCc2ccc(OC(=O)N(C)C3CCCCC3)cc21 (stereo not given)
- IC50 [31]: 41.2 µM
- IC50 [32]: 5.56 µM

SMILES: C#CCNC1CCc2c(Cl)cc(OC(=O)N(C)CC)cc21 (stereo not given)
- IC50 [33]: 25.5 µM

SMILES: C#CCNC1CCc2ccc(OC(=S)N(C)C)cc21 (stereo not given)
- IC50 [34]: 130 µM
- IC50 [35]: 98 µM
- IC50 [36]: > 500 µM

SMILES: C#CCN(CC)C1CCc2ccc(OC(=O)N(C)C)cc21 (stereo not given)
- IC50 [37]: 17.9 µM

SMILES: C#CCNC1CCc2ccc(OC(=O)N(C)C)cc21 (stereo not given)
- IC50 [38]: 750 µM
- IC50 [39]: 530 µM
- IC50 [40]: 2.07 µM

SMILES: C#CCNC1CCc2ccc(OC(=O)N(C)CCC)cc21 (stereo not given)
- IC50 [41]: 240 µM
- IC50 [42]: 14.8 µM
- IC50 [43]: 14.6 µM
- IC50 [44]: 410 µM

SMILES: C#CCNC1CCc2ccc(OC(=O)N(C)CCCCCC)cc21 (stereo not given)
- IC50 [45]: 15.7 µM
- IC50 [46]: 7.5 µM
